Measurements as given in ChEMBL document CHEMBL1795259, “Thymol, benzofuranoid, and phenylpropanoid derivatives: anti-inflammatory constituents from Eupatorium cannabinum” (J Nat Prod, 2011).

What was measured:
Conditions in all cases: Neutrophil
[1] = Antiinflammatory activity in human neutrophils assessed as inhibition of fMLP/cytochalasin B-induced superoxide anion production at 10 ug/mL after 5 mins by spectrophotometer analysis; type: functional
Method in brief: (§1)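 Donor neutrophils (6 × 10^5/mL) prepared as for elastase, with 0.5 mg/mL ferricytochrome c and 1 mM Ca2+. Equilibrated 2 min at 37 °C, compound or DMSO 5 min, CB 1 μg/mL 3 min, then fMLP 100 nM 10 min. A550 monitored continuously with stirring. SOD (100 U/mL)-inhibitable reduction, ε = 21.1/mM/10 mm. Mean ± SEM, n = 3-4.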

[2] = Antiinflammatory activity in human neutrophils assessed as inhibition of fMLP/cytochalasin B-induced elastase release using MeO-Suc-Ala-Ala-Pro-Val-p-nitroanilide as elastase substrate at 10 ug/mL after 5 mins; type: functional
Method in brief: (§2)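 Neutrophils isolated from venous blood of healthy adult volunteers (20-28 y) by dextran sedimentation, Ficoll-Hypaque centrifugation and hypotonic erythrocyte lysis, >98% viable, kept in Ca2+-free HBSS pH 7.4 at 4 °C. Cells (6 × 10^5/mL) given 100 μM substrate, equilibrated 2 min at 37 °C, compound 5 min, then fMLP 100 nM/CB 0.5 μg/mL; A405 monitored continuously. Mean ± SEM, n = 3-4.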

[3] = Antiinflammatory activity in human neutrophils assessed as inhibition of fMLP/cytochalasin B-induced elastase release using MeO-Suc-Ala-Ala-Pro-Val-p-nitroanilide as elastase substrate after 5 mins; type: functional, cell-based; method in brief: as §2
[4] = Antiinflammatory activity in human neutrophils assessed as inhibition of fMLP/cytochalasin B-induced superoxide anion production after 5 mins by spectrophotometer analysis; type: functional, cell-based; method in brief: as §1

SMILES | inhibition at 10 µg/mL [1] [%] | inhibition at 10 µg/mL [2] [%] | IC50 [3] [µM] | IC50 [4] [µM]
C=C(COC(=O)/C(C)=C\C)c1ccc(C)cc1O | 20.3 | 23 |  | 
C=C(COC(=O)CC(C)C)c1ccc(C)cc1O | 39.6 |  | 18.3 | 
Cc1ccc2c(c1)OC(C)(O)C2=O (stereo not drawn) | 0.02 | 17.3 |  | 
CC(=O)C(=O)c1ccc(C)cc1O | 10.1 | 37.3 |  | 
C/C=C(\C)C(=O)Oc1cc(C)ccc1C1(COC(C)=O)CO1 (stereo not drawn) |  |  | 25.8 | 8.32
C=C(COC(C)=O)c1ccc(C)cc1OC(=O)/C(C)=C/C |  | 36.6 |  | 8.5
C/C=C(\C)C(=O)Oc1cc(C)ccc1C(C)COC(C)=O (stereo not drawn) |  | 21.6 |  | 18.4
C=C(CO)c1ccc(C)cc1O | 2.67 | 1.86 |  | 
C=C(COC(=O)C(C)C)c1ccc(C)cc1O | 32.7 |  | 16.1 | 
COC(C)(COC(=O)C(C)C)c1ccc(C)cc1O (stereo not drawn) |  | 30 |  | 8.19
C/C=C(/C)C(=O)OCC(C)(OC)c1ccc(C)cc1O (stereo not drawn) | 14.7 | 13.6 |  | 
C/C=C(/C)C(=O)OCC(O)(COC(C)=O)c1ccc(C)cc1O (stereo not drawn) |  |  | 6.27 | 13.1
Cc1ccc2c(c1)OC1OC3(CCC21O)c1ccc(C)cc1OC3O (stereo not drawn) | 4.37 | 13 |  | 
CC(=O)c1ccc(CO)cc1O |  |  | 6.38 | 8.13
C/C=C(/C)C(=O)O[C@@H]1Oc2cc(C)ccc2[C@@]1(C)O (relative stereo) [EUPATOBENZOFURAN] | 37.1 |  | 11.3 | 
O=c1ccc2ccccc2o1 [COUMARIN] | 8.5 | 23.8 |  | 
C=C(C)c1cc2cc(C(C)=O)c(O)cc2o1 [EUPARIN] | 13.7 | 12.6 |  | 
O=c1cc(N2CCOCC2)oc2c(-c3ccccc3)cccc12 [LY-294002] |  |  | 1.98 | 1.09
C=C1CC[C@]2(C)CC[C@]3(C)[C@H](CC[C@@H]4[C@@]5(C)CC[C@H](OC(C)=O)C(C)(C)[C@@H]5CC[C@]43C)[C@H]2[C@@H]1C [TARAXASTEROL ACETATE] | 0.68 | 4.73 |  | 
